Source: ChEMBL document CHEMBL1649179, “Pharmacokinetics of LB80331 and LB80317 following oral administration of LB80380, a new antiviral agent for chronic hepatitis B (CHB), in healthy adult subjects, CHB patients, and mice” (Antimicrob Agents Chemother, 2009)

Columns and labels:
Homo sapiens [1] = experiment: Cmax in chronic hepatitis B virus infected patient assessed as (1-((2-amino-9H-purin-9-yl)methyl)cyclopropoxy)me at 240 mg, po administered as single dose by LC-MS analysis; type: ADME, organism-based; set-up: dose 240 mg, route oral; details: in vivo
Outline: (§1)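 CHB patients (HBsAg/HBeAg positive), six per dose cohort, given a first oral dose on day 1. Plasma sampled at baseline. Analysis by validated LC-MS/MS after protein precipitation with a stable-isotope internal standard; LLOQ 5 ng/ml for LB80331. Noncompartmental analysis gives Cmax and AUC0-∞.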

Homo sapiens [2] = experiment: AUC (0 to infinity) in chronic hepatitis B virus infected patient assessed as (1-((2-amino-9H-purin-9-yl)methyl)cyclopropoxy)me at 30 mg, po administered as single dose by LC-MS analysis; type: ADME, organism-based, Plasma; set-up: dose 30 mg, time infinity, route oral; details: in vivo; outline: as §1
Homo sapiens [3] = experiment: Cmax in chronic hepatitis B virus infected patient assessed as (1-((2-amino-9H-purin-9-yl)methyl)cyclopropoxy)me at 60 mg, po administered as single dose by LC-MS analysis; type: ADME, organism-based; set-up: dose 60 mg, route oral; details: in vivo; outline: as §1
Liver [4] = experiment: AUC (0 to 36 hrs) in CD-1 mouse liver assessed as (1-((2-amino-9H-purin-9-yl)methyl)cyclopropoxy)me at 30 mg/kg, po administered as single dose by LC-MS analysis; type: ADME, organism-based; set-up: time < 36 hr, dose 30 mg/kg, route oral; details: in vivo
Outline: (§2)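 Male CD-1 mice given a single oral dose in 100% PEG 400. Samples extracted with perchloric acid and neutralized with ammonium bicarbonate. One aliquot assayed for the free analyte; the other treated with calf intestinal phosphatase to give the total including di-/triphosphates. Analysis by LC-MS/MS.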

Plasma [5] = experiment: Half life in CD-1 mouse plasma assessed as (1-((2-amino-9H-purin-9-yl)methyl)cyclopropoxy)me at 30 mg/kg, po administered as single dose by LC-MS analysis; type: ADME, organism-based; set-up: dose 30 mg/kg, route oral; details: in vivo; outline: as §2
Liver [6] = experiment: Cmax in CD-1 mouse liver assessed as di- and triphosphates of (1-((2-amino-9H-purin-9-yl)methyl)cyclopropoxy)me at 30 mg/kg, po administered as single dose by LC-MS analysis; type: ADME, organism-based; set-up: dose 30 mg/kg, route oral; details: in vivo; outline: as §2
Homo sapiens [7] = experiment: Oral clearance in chronic hepatitis B virus infected patient assessed as (1-((2-amino-9H-purin-9-yl)methyl)cyclopropoxy)me at 120 mg, po qd for 4 weeks by LC-MS analysis; type: ADME, organism-based; details: in vivo, 672 h
Outline: (§3)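 Oral LB80380 was given once daily for 4 weeks to CHB patients. Plasma LB80331 was quantified by validated LC-MS/MS after protein precipitation, with stable-isotope internal standard, at baseline and steady state (weeks 2–4), 0–24 h postdose. Noncompartmental CL/F was calculated as dose (adjusted for LB80380/LB80331 molecular weights) divided by AUC (AUC0-∞ single dose; AUC0-24 steady state).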

Homo sapiens [8] = experiment: Oral clearance in chronic hepatitis B virus infected patient assessed as (1-((2-amino-9H-purin-9-yl)methyl)cyclopropoxy)me at 240 mg, po administered as single dose by LC-MS analysis; type: ADME, organism-based; details: in vivo; outline: as §3
Liver [9] = experiment: AUC (0 to 36 hrs) in CD-1 mouse liver assessed as di- and triphosphates of (1-((2-amino-9H-purin-9-yl)methyl)cyclopropoxy)me at 30 mg/kg, po administered as single dose by LC-MS analysis; type: ADME, organism-based; set-up: time < 36 hr, dose 30 mg/kg, route oral; details: in vivo; outline: as §2
Homo sapiens [10] = experiment: Half life in chronic hepatitis B virus infected patient assessed as (1-((2-amino-9H-purin-9-yl)methyl)cyclopropoxy)me at 60 mg, po administered as single dose by LC-MS analysis; type: ADME, organism-based; details: in vivo
Outline: (§4)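 CHB patients given LB80380 orally once daily for 4 weeks. Plasma was sampled on day 1 and at steady state (weeks 2–4), predose and 0.5, 1, 2, 3, 4, 6, 8 and 24 h postdose. LB80331 was measured by validated LC-MS/MS (LLOQ 5 ng/ml). Terminal-phase apparent t1/2 came from noncompartmental analysis and was flagged if extrapolated AUC exceeded 20% of AUC0-24.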

Homo sapiens [11] = experiment: Half life in chronic hepatitis B virus infected patient assessed as (1-((2-amino-9H-purin-9-yl)methyl)cyclopropoxy)me at 120 mg, po qd for 4 weeks by LC-MS analysis; type: ADME, organism-based; details: in vivo, 672 h; outline: as §4
Homo sapiens [12] = experiment: Cmax in fasted healthy human assessed as (1-((2-amino-9H-purin-9-yl)methyl)cyclopropoxy)me at 60 mg, po administered as single dose by LC-MS analysis; type: ADME, organism-based; set-up: dose 60 mg, route oral; details: in vivo
Outline: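 Healthy subjects given a single oral dose after an overnight fast or after a high-fat breakfast. Plasma LB80331 measured by validated LC-MS/MS (LLOQ 5 ng/ml) after protein precipitation. Cmax by noncompartmental analysis.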

Homo sapiens [13] = experiment: Oral clearance in chronic hepatitis B virus infected patient assessed as (1-((2-amino-9H-purin-9-yl)methyl)cyclopropoxy)me at 30 mg, po administered as single dose by LC-MS analysis; type: ADME, organism-based; details: in vivo; outline: as §3
Homo sapiens [14] = experiment: Half life in chronic hepatitis B virus infected patient assessed as (1-((2-amino-9H-purin-9-yl)methyl)cyclopropoxy)me at 240 mg, po qd for 4 weeks by LC-MS analysis; type: ADME, organism-based; details: in vivo, 672 h; outline: as §4
Homo sapiens [15] = experiment: Half life in chronic hepatitis B virus infected patient assessed as (1-((2-amino-9H-purin-9-yl)methyl)cyclopropoxy)me at 60 mg, po qd for 4 weeks by LC-MS analysis; type: ADME, organism-based; details: in vivo, 672 h; outline: as §4
Homo sapiens [16] = experiment: Cmax in chronic hepatitis B virus infected patient assessed as (1-((2-amino-9H-purin-9-yl)methyl)cyclopropoxy)me at 240 mg, po qd for 4 weeks by LC-MS analysis; type: ADME, organism-based; set-up: dose 240 mg, route oral; details: in vivo, 672 h
Outline: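 CHB patients, oral once daily for 4 weeks. Plasma sampled at steady state (weeks 2–4), predose and at 0.5, 1, 2, 3, 4, 6, 8 and 24 h postdose. LB80331 measured by validated LC-MS/MS (LLOQ 5 ng/ml) after protein precipitation with a stable-isotope internal standard. Cmax by noncompartmental analysis.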

Plasma [17] = experiment: Tmax in CD-1 mouse plasma assessed as (1-((2-amino-9H-purin-9-yl)methyl)cyclopropoxy)me at 30 mg/kg, po administered as single dose by LC-MS analysis; type: ADME, organism-based; set-up: dose 30 mg/kg, route oral; details: in vivo
Outline: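 Male CD-1 mice received 30 mg/kg orally in 100% PEG 400. Plasma and snap-frozen liver were taken from 3 mice per time point at 1, 2, 4, 6, 10, 24 and 36 h. Samples were extracted with perchloric acid and neutralized with ammonium bicarbonate. Free LB80331/LB80317 was measured directly by LC-MS/MS; total, including di- and triphosphates, was measured after calf intestinal phosphatase treatment.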

Homo sapiens [18] = experiment: Tmax in fasted healthy human assessed as (1-((2-amino-9H-purin-9-yl)methyl)cyclopropoxy)me assessed as (1-((2-amino-9H-purin-9-yl)methyl)cyclopropoxy)me at 60 mg, po administered as single dose by LC-MS analysis; type: ADME, organism-based; details: in vivo
Outline: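 Healthy subjects received a single oral 60-mg dose after a high-fat breakfast or after an overnight fast. Plasma LB80331 was assayed by validated LC-MS/MS (LLOQ 5 ng/ml; intra- and interassay precision and accuracy <10%). Tmax was obtained by noncompartmental analysis.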

Homo sapiens [19] = experiment: AUC (0 to infinity) in chronic hepatitis B virus infected patient assessed as (1-((2-amino-9H-purin-9-yl)methyl)cyclopropoxy)me at 60 mg, po administered as single dose by LC-MS analysis; type: ADME, organism-based, Plasma; set-up: dose 60 mg, time infinity, route oral; details: in vivo; outline: as §1

Cmax (Homo sapiens [1]): 1076 ng/mL
AUC (Homo sapiens [2]): 1069 ng·h/mL
Cmax (Homo sapiens [3]): 397 ng/mL
AUC (Liver [4]): 102 µM·h
t1/2 (Plasma [5]): 2 h
Cmax (Liver [6]): 17 µM
CL/F (Homo sapiens [7]): 304 mL/min
CL/F (Homo sapiens [8]): 363 mL/min
AUC (Liver [9]): 64 µM·h
t1/2 (Homo sapiens [10]): 3 h
t1/2 (Homo sapiens [11]): 3.1 h
Cmax (Homo sapiens [12]): 286 ng/mL
CL/F (Homo sapiens [13]): 288 mL/min
t1/2 (Homo sapiens [14]): 3.3 h
t1/2 (Homo sapiens [15]): 3 h
Cmax (Homo sapiens [16]): 1164 ng/mL
Tmax (Plasma [17]): 1 h
Tmax (Homo sapiens [18]): 1.5 h
AUC (Homo sapiens [19]): 2344 ng·h/mL
SMILES: Nc1ncc2ncn(CC3(OCP(=O)(O)O)CC3)c2n1 [BESIFOVIR]
